Measured values as given in ChEMBL document CHEMBL1132450, “New natural sesquiterpenes as modulators of daunomycin resistance in a multidrug-resistant Leishmania tropica line” (1999).

How the values were obtained:
Leishmania tropica [1] = test: The compound was tested for growth inhibition against Wild type parasites, at a concentration of 30 uM.; assay type: functional
Procedure, shortened: (§1)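 Wild-type L. tropica LRC clone, obtained by agar plating. Cultured at 28 °C in modified RPMI 1640 with 20% heat-inactivated fetal bovine serum. Growth sensitivity to the sesquiterpene was assessed.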

[2] = The compound was tested for binding activity against nucleotide-binding domain 2, with quenching at 50 uM
Procedure, shortened: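 Recombinant Leishmania Pgp-like transporter NBD2, expressed in E. coli M15 [pREP4] and affinity-purified, at 0.2–0.5 µM final in pH 8.5 potassium phosphate buffer with 1 M NaCl, glycerol, HECAMEG and 10 mM imidazole, 25 °C. Sesquiterpene in DMSO (≤2% final) titrated in. Intrinsic fluorescence read at 300–350 nm emission (288 nm excitation), corrected for inner-filter and dilution. Quenching at 50 µM was read graphically from the curve.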

Leishmania tropica [3] = test: The compound was tested for growth inhibition against DNM-R150 (Leishmania tropica) parasites, at a concentration of 15 uM.; assay type: functional
Procedure, shortened: (§2)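 Multidrug-resistant L. tropica DNM-R150 line, kept under continuous 150 µM daunomycin and overexpressing a Pgp-like transporter. Parasites were grown at 28 °C in modified RPMI 1640 with 20% heat-inactivated fetal bovine serum and tested for growth sensitivity to the sesquiterpene.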

Leishmania tropica [4] = test: The compound was tested for growth inhibition against DNM-R150 (Leishmania tropica) parasites, at a concentration of 30 uM.; assay type: functional; procedure, shortened: as §2
Leishmania tropica [5] = test: The compound was tested for growth inhibition against Wild type parasites, at a concentration of 15 uM.; assay type: functional; procedure, shortened: as §1
Leishmania tropica [6] = test: The compound was tested for growth inhibition against DNM-R150 (Leishmania tropica) parasites, at a concentration of 30 uM; assay type: functional; procedure, shortened: as §2
Leishmania tropica [7] = test: The compound was tested for growth inhibition against Wild type parasites, at a concentration of 15 uM; assay type: functional; procedure, shortened: as §1
Leishmania tropica [8] = test: The compound was tested for growth inhibition against DNM-R150 (Leishmania tropica) parasites, at a concentration of 15 uM; assay type: functional; procedure, shortened: as §2
Leishmania tropica [9] = test: The compound was tested for growth inhibition against Wild type parasites, at a concentration of 30 uM; assay type: functional; procedure, shortened: as §1

Quenching [2]	Structure (SMILES)	Growth inhibition (Leishmania tropica [1])	Growth inhibition (Leishmania tropica [3])	Growth inhibition (Leishmania tropica [4])	Growth inhibition (Leishmania tropica [5])	Growth inhibition (Leishmania tropica [6])	Growth inhibition (Leishmania tropica [7])	Growth inhibition (Leishmania tropica [8])	Growth inhibition (Leishmania tropica [9])
22.8%	CCC(C)C(=O)OC[C@]12[C@H](OC(=O)c3ccccc3)[C@@H](OC(C)=O)[C@@H]3[C@@H](OC(C)=O)[C@]1(OC3(C)C)[C@@](C)(O)C[C@H](OC(C)=O)[C@@H]2OC(C)=O (some centres undefined)	9.5%	40.9%	86.1%	4.9%	–	–	–	–
27.5%	CCC(C)C(=O)OC[C@]12[C@H](OC(=O)c3ccccc3)[C@@H](OC(=O)C(C)CC)[C@@H]3[C@@H](O)[C@]1(OC3(C)C)[C@@](C)(O)C[C@H](O)[C@@H]2OC(C)=O (some centres undefined)	–	–	–	–	92.6%	5.3%	83.1%	4%
30.8%	CCC(C)C(=O)OC[C@]12[C@H](OC(=O)c3ccccc3)[C@@H](OC(C)=O)[C@@H]3[C@@H](O)[C@]1(OC3(C)C)[C@@](C)(O)C[C@H](OC(C)=O)[C@@H]2OC(C)=O (some centres undefined)	11.1%	26.8%	91.7%	7.5%	–	–	–	–
27%	CC(=O)OC[C@@]12[C@@H](OC(C)=O)CC[C@](C)(O)[C@]13OC(C)(C)[C@H]([C@H](OC(C)=O)[C@H]2OC(=O)c1ccccc1)[C@H]3OC(C)=O	16.9%	16.3%	49.8%	13.5%	–	–	–	–
31.8%	CCC(C)C(=O)OC[C@]12[C@@H](OC(=O)c3ccccc3)[C@H](OC(=O)c3cccnc3)[C@@H]3[C@@H](OC(C)=O)[C@]1(OC3(C)C)[C@@](C)(O)C[C@H](OC(C)=O)[C@@H]2OC(C)=O (some centres undefined)	6.2%	32.3%	82.5%	7.5%	–	–	–	–

The remaining lines, values behind:

Structure (SMILES)	Quenching [2]	Growth inhibition (Leishmania tropica [1])	Growth inhibition (Leishmania tropica [3])	Growth inhibition (Leishmania tropica [4])	Growth inhibition (Leishmania tropica [5])	Growth inhibition (Leishmania tropica [6])	Growth inhibition (Leishmania tropica [7])	Growth inhibition (Leishmania tropica [8])	Growth inhibition (Leishmania tropica [9])
CCC(C)C(=O)OC[C@]12[C@H](OC(=O)c3ccccc3)[C@@H](OC(C)=O)[C@@H]3[C@@H](OC(C)=O)[C@]1(OC3(C)C)[C@@](C)(O)C[C@H](O)[C@@H]2OC(=O)c1ccccc1 (some centres undefined)	–	–	–	–	–	95.4%	25.5%	77.8%	62.9%
CCC(C)C(=O)OC[C@]12[C@H](OC(=O)c3ccccc3)[C@@H](OC(C)=O)[C@@H]3[C@@H](O)[C@]1(OC3(C)C)[C@@](C)(O)C[C@H](O)[C@@H]2OC(=O)c1ccccc1 (some centres undefined)	31.4%	–	–	–	–	96%	9.8%	90.5%	30%
CCC(C)C(=O)OC[C@@]12[C@@H](OC(C)=O)CC[C@](C)(O)[C@]13OC(C)(C)[C@H]([C@@H](OC(=O)c1cccnc1)[C@@H]2OC(=O)c1ccccc1)[C@H]3OC(C)=O (some centres undefined)	34.3%	–	–	–	–	96.1%	6.9%	92.9%	13.8%
CCC(C)C(=O)OC[C@]12[C@H](OC(=O)c3ccccc3)[C@@H](OC(C)=O)[C@@H]3[C@@H](O)[C@]1(OC3(C)C)[C@@](C)(O)C[C@H](OC(=O)c1cccnc1)[C@@H]2O (some centres undefined)	31.1%	–	–	–	–	88.3%	9.3%	20.8%	8.4%
